PostGolgi ctrl = growth inhibition of yeast control strain, primary screen, counter-screen for post-Golgi transport modulator project | hit rate 5% among 98,000 | efflux-deficient yeast background strain, growth absorbance A615, 16 h | inhibition, % at 10 µM | AID 738, 2007
PostGolgi yeast = phenotypic screen on post-Golgi transport, primary screen | post-Golgi transport phenotypic cell assay | inhibition, % at 10 µM | hit rate 0.9% among 98,000;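 also: yeast cells grown in 1536-well plates; yeast grown about 18 h at 30C before absorbance read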
Ecoli WT expand = growth inhibitors of wild-type E. coli, primary screen, strain BW25113, expanded library, OD600; hit rate 0.15% among 98,000; OD600 absorbance; growth inhibition, % at 100 µM;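 active = growth inhibition above about 50% at one test dose, limit read from the data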;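 also: growth measured after 20 h incubation at 37 °C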
PTK2B oligo ant = antagonists of Pyk2 self-association, primary screen, Q293 cells, FERM NanoBiT luminescence, HTS | AID 1347419, 2020 | z-score (the deposit names both 25 µM and 10 µM) | hit rate 0.83% among 99,000 | hits give low values;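 active = Z-score of -3 or lower, scaled per plate to the spread of control and sample wells; inactive = z-score above -3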;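 also: negative z-score means lost luminescence so less FERM oligomerization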
Ecoli tolC = growth inhibitors of E. coli tolC mutant, primary screen, strain BW25113 ΔtolC::kan, 384-well; OD615; growth inhibition, % at 10 µM (by protocol); hit rate 2.2% among 65,000; AID 573, 2007;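 active = growth inhibition at or above a cutoff equal to the mean over every tested compound plus 3 SD, cut at about 60% in these data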;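 also: growth measured after 20 h incubation at 37 °C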
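Test system: E. coli BW25113 ΔtolC::kan bacteria; incubation: 37 °C, 20 h exposure; medium: LB broth supplemented with 50 µg/mL kanamycin; read-out basis: percent growth inhibition; signal: A615 absorbance measurement; compound: 10 µM final, single dose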
Cav3 T inh = Cav3.2 calcium influx blockers – cell-based, Fluo-4 calcium fluorescence, FDSS, MLSMR library, primary screen | hit rate 4% among 100,000 | B-score at 10 µM | AID 449739, 2010 | Cav3.2-expressing cells; hits give low values;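 active = single-dose well whose peak fluorescence ratio is a statistical outlier from its plate by either plate-standardised score or position-corrected B-score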
The depositor's hits bear a star; / = not tested or not shown. In the library only some 8.7% were active in any assay of this set; here they are far more common. Rule as the data show it, unless noted: active = inhibition above about 30%; inactive = the rest.

SMILES	PostGolgi ctrl	PostGolgi yeast	Ecoli WT expand	PTK2B oligo ant	Ecoli tolC	Cav3 T inh
COc1ccnc(Oc2ccc(F)cc2)c1C(=O)N/C=N/OCc1ccc(F)cc1Cl	38.1*	-1.6	8.0	-0.71	/	-2.07
CCOC(=O)C1CCCc2c1[nH]c1c(C(=O)O)cccc21 (stereo not drawn)	-0.2	23.5	4.0	-0.24	10.9	0.993
Cc1cc(-c2cc(C(=O)NCc3ccccc3)on2)nc(S(C)(=O)=O)n1	/	/	/	/	/	1.06
c1ccc(C2=Nn3c(nnc3-c3n[nH]c4c3CCC4)SC2)cc1	3.3	9.8	3.0	-1.43	24.1	/
C=CCn1c(SCc2nc3sc4c(c3c(=O)[nH]2)CCCC4)nc2ccccc2c1=O	/	/	/	-0.38	/	/
COc1ccccc1NC(=O)Cn1nc(-c2ccc(Cl)cc2)c2ccccc2c1=O	28.2	0.3	-10.0	0.56	/	-4.67*
COc1cc2c(cc1NC(=O)CSc1nnc(Cc3cccs3)n1C)oc1ccccc12	34.6*	-9.0	-4.0	-1.66	49.5	-1.53
CN(C)C(=O)COc1ccc2ccc(=O)oc2c1	-7.5	3.7	-1.0	-0.45	-16.7	0.0546
CCc1cc(/C(Cc2ccc3ccccc3n2)=N\O)c(O)cc1O	12.5	-4.1	17.0	-0.53	97.5*	-3.86*
CC(C)(C)c1ccc(S(=O)(=O)N2CCC(c3nc4ccc(Cl)cc4[nH]3)CC2)cc1	/	/	/	-1.8	/	-4.59*
O=c1cc(CN2CCN(c3ccccc3)CC2)c2cc(O)c(-c3ccccc3)cc2o1	-6.5	-5.6	0.0	-0.04	-4.6	0.568
O=C(COc1ccccc1)Nc1ccccc1N1CCCCC1	11.2	13.7	6.0	-1.39	91.8*	0.412
C=CCOc1ccc(CNc2nccs2)cc1OCC	/	/	/	1.31	/	-1.37
O=CN1CC(=O)N(c2ccccc2)c2c([nH]c3ccccc23)C1	5.4	7.6	1.0	1.12	-8.4	-0.836
C/C=C/C(=O)N(CC)c1ccccc1C	/	/	/	/	/	1.01
O=C(CSc1nc2ccccc2[nH]1)N1CCCCC1	1.0	-2.0	5.0	0.63	-3.5	0.424
C=CCn1c(SCC(=O)Nc2cccc3ccccc23)nnc1-c1cnccn1	-1.0	4.1	-3.0	-0.84	/	0.264
Cc1onc(-c2c(F)cccc2Cl)c1C(=O)Nc1ccc(S(=O)(=O)Nc2ncccn2)cc1	-0.8	0.6	7.0	1.33	-4.7	-0.132
CCC(CO)[n+]1c(C)cc(/C=C2\Sc3ccccc3N2Cc2ccccc2)cc1C (stereo not drawn)	/	/	/	0.11	/	/
Cc1nn2c(c1-c1ccc(Cl)cc1)N=C(c1ccco1)CC2c1ccccc1 (stereo not drawn)	34.8*	23.4	-7.0	-0.35	/	-2.76
O=C(Nc1cc(C(F)(F)F)ccc1N1CCOCC1)C1Cc2ccccc2CN1C(=O)c1ccco1 (stereo not drawn)	15.3	1.1	-5.0	-0.54	9.2	-8.81*
O=C(COc1ccc(Cl)cc1)Nc1nc(-c2cccs2)cs1	21.7	7.7	-10.0	1.24	69.2*	-0.289
COC(=O)c1ccc(C23CC4(C2)[C@H](CN(C)[C@@H]4c2ccccc2)C3c2ccc(Cl)nc2)cc1 (stereo partly drawn)	/	/	/	/	/	-0.144
COc1ccccc1N(CC(=O)NCc1ccccc1)S(C)(=O)=O	-12.3	-3.9	-10.0	1.41	-10.8	0.237
Brc1ccc2ncnc(NCc3ccccc3)c2c1	13.6	2.0	-4.0	-0.63	/	0.0729
SMILES	PostGolgi ctrl	PostGolgi yeast	Ecoli WT expand	PTK2B oligo ant	Ecoli tolC	Cav3 T inh
O=S(=O)(Nc1nc2ccccc2nc1N1CCN(c2ccccc2F)CC1)c1ccc(Cl)cc1	6.7	-10.4	-11.0	-2.26	/	-5.71*
C=CCn1c(=N)c(C(=O)OCC)cc2c(=O)n3cccc(C)c3nc21	/	/	/	/	4.1	-0.137
Cc1ccc(S(=O)(=O)Nc2cc(Cl)c(O)cc2C)cc1	20.1	1.0	7.0	-1.15	/	-0.316
CCCCn1c(N2CCC(Cc3ccccc3)CC2)nc2c1c(=O)[nH]c(=O)n2C	63.0*	7.4	-14.0	-1.76	100.0*	/
CC(=O)N1CCN(c2ccccc2NC(=O)COc2ccc(Cl)cc2Cl)CC1	49.5*	0.0	0.0	-2.46	25.0	-4.73*
N#Cc1nc(-c2cccs2)oc1NCC1CCCO1 (stereo not drawn)	38.9*	6.3	11.0	0.15	-0.8	0.136

Compound activity as filed in PubChem BioAssay.
